Results on six compounds are retold here after ChEMBL document CHEMBL1154853, “New 1,3-oxazolo[4,5-c]quinoline derivatives: synthesis and evaluation of antibacterial and antituberculosis properties” (2010).

Values after ≈ are worked out from the molar mass of the structure shown.

One may read the MIC as the smallest concentration in the dilution series that meets the test's criterion for growth inhibition. Low readings indicate greater potency, high ones weaker potency.

The first experiment has as its system Klebsiella pneumoniae. In words: Antimicrobial activity against Klebsiella pneumoniae at MIC after 3 to 4 days by disc diffusion method. In kind it is functional. (In general: Agar diffusion results depend on both activity and mobility in agar.)
Regarding `CCCCCNc1nc2c(-c3cccc(F)c3)nc3ccccc3c2o1`, the “diameter of the inhibition zone (DIZ)” value was found to be 12 mm.
For `N#Cc1cccc(Nc2nc3c(-c4cccc(F)c4)nc4ccccc4c3o2)c1`, the “diameter of the inhibition zone (DIZ)” value is reported as 12 mm.
`COc1ccccc1Nc1nc2c(-c3ccc(F)cc3)nc3ccccc3c2o1`: the “diameter of the inhibition zone (DIZ)” value stood at 23 mm.
For the compound `CCCCCNC(=O)Nc1c(-c2ccc(F)cc2)nc2ccccc2c1O`, the “diameter of the inhibition zone (DIZ)” value is less than 10 mm.
The same measure, in the same setting: the same measure for `Fc1cccc(-c2nc3ccccc3c3oc(NCCc4ccccc4)nc23)c1`: less than 10 mm.
On the same count and under the same terms, to `CCCCCNc1nc2c(-c3ccc(F)cc3)nc3ccccc3c2o1` belongs less than 10 mm.

In another experiment the test system is Pseudomonas aeruginosa. Kind of experiment: Antimicrobial activity against Pseudomonas aeruginosa ATTC 27853 at MIC after 3 to 4 days by disc diffusion method. It is filed as functional.
Regarding `CCCCCNc1nc2c(-c3cccc(F)c3)nc3ccccc3c2o1`, the “diameter of the inhibition zone (DIZ)” value stood at 14 mm.
Still for that read-out and setting: to `N#Cc1cccc(Nc2nc3c(-c4cccc(F)c4)nc4ccccc4c3o2)c1` belongs 14 mm; to `COc1ccccc1Nc1nc2c(-c3ccc(F)cc3)nc3ccccc3c2o1`, 19 mm.
For the compound `CCCCCNC(=O)Nc1c(-c2ccc(F)cc2)nc2ccccc2c1O`, the “diameter of the inhibition zone (DIZ)” value was less than 10 mm.
With `Fc1cccc(-c2nc3ccccc3c3oc(NCCc4ccccc4)nc23)c1`, the “diameter of the inhibition zone (DIZ)” value is less than 10 mm.
For the compound `CCCCCNc1nc2c(-c3ccc(F)cc3)nc3ccccc3c2o1`, the “diameter of the inhibition zone (DIZ)” value is less than 10 mm.

The next experiment has as its system Staphylococcus aureus. In words: Antimicrobial activity against Staphylococcus aureus […] after 16 to 18 hrs by serial dilution method. In kind it is functional. In a few lines: (§1)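 Tube broth dilution: serial drug dilutions in Mueller Hinton broth, pH adjusted to 5.0 with phosphate buffer. A standardized bacterial suspension was inoculated and incubated 16-18 h at 37 °C. MIC was read as the lowest drug concentration with no visible growth. Ciprofloxacin served as the reference.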
In turn, `CCCCCNc1nc2c(-c3cccc(F)c3)nc3ccccc3c2o1` yielded an MIC of 12.5 µg/mL (≈ 35.8 µM).
The same measure, in the same setting: to `N#Cc1cccc(Nc2nc3c(-c4cccc(F)c4)nc4ccccc4c3o2)c1` belongs 12.5 µg/mL (≈ 32.9 µM); to `COc1ccccc1Nc1nc2c(-c3ccc(F)cc3)nc3ccccc3c2o1`, 6.25 µg/mL (≈ 16.2 µM); to `CCCCCNC(=O)Nc1c(-c2ccc(F)cc2)nc2ccccc2c1O`, 50 µg/mL (≈ 136 µM).
The same measure, in the same setting: the same measure for `Fc1cccc(-c2nc3ccccc3c3oc(NCCc4ccccc4)nc23)c1`: 50 µg/mL (≈ 130 µM); for `CCCCCNc1nc2c(-c3ccc(F)cc3)nc3ccccc3c2o1`: 50 µg/mL (≈ 143 µM).

For another experiment, the system named is Staphylococcus aureus. In words: Antimicrobial activity against Staphylococcus aureus […] at MIC after 3 to 4 days by disc diffusion method. It is filed as functional.
As for `CCCCCNc1nc2c(-c3cccc(F)c3)nc3ccccc3c2o1`, the “diameter of the inhibition zone (DIZ)” value was 11 mm.
The same measure, in the same setting: to `N#Cc1cccc(Nc2nc3c(-c4cccc(F)c4)nc4ccccc4c3o2)c1` belongs 11 mm.
As to `COc1ccccc1Nc1nc2c(-c3ccc(F)cc3)nc3ccccc3c2o1`, the “diameter of the inhibition zone (DIZ)” value was determined as 22 mm.
The same measure, in the same setting: the same measure for `CCCCCNC(=O)Nc1c(-c2ccc(F)cc2)nc2ccccc2c1O`: less than 10 mm.
Consider `Fc1cccc(-c2nc3ccccc3c3oc(NCCc4ccccc4)nc23)c1`, for which the “diameter of the inhibition zone (DIZ)” value was less than 10 mm.
Turning to `CCCCCNc1nc2c(-c3ccc(F)cc3)nc3ccccc3c2o1`, the “diameter of the inhibition zone (DIZ)” value is less than 10 mm.

The next experiment relates to Escherichia coli. Kind of experiment: Antimicrobial activity against Escherichia coli […] after 16 to 18 hrs by serial dilution method. It is filed as functional. In a few lines:
as §1
In turn, `CCCCCNc1nc2c(-c3cccc(F)c3)nc3ccccc3c2o1` came in with a minimum inhibitory concentration (MIC) of 6.25 µg/mL (≈ 17.9 µM).
As for `N#Cc1cccc(Nc2nc3c(-c4cccc(F)c4)nc4ccccc4c3o2)c1`, the MIC worked out at 12.5 µg/mL (≈ 32.9 µM).
The same measure, in the same setting: the same measure for `COc1ccccc1Nc1nc2c(-c3ccc(F)cc3)nc3ccccc3c2o1`: 6.25 µg/mL (≈ 16.2 µM).
`CCCCCNC(=O)Nc1c(-c2ccc(F)cc2)nc2ccccc2c1O` had an MIC of 6.25 µg/mL (≈ 17 µM).
The same measure, in the same setting: the same measure for `Fc1cccc(-c2nc3ccccc3c3oc(NCCc4ccccc4)nc23)c1`: 50 µg/mL (≈ 130 µM).
Consider `CCCCCNc1nc2c(-c3ccc(F)cc3)nc3ccccc3c2o1`, for which it took 50 µg/mL (≈ 143 µM) to inhibit growth (MIC).

A further experiment has as its system Escherichia coli. Kind of experiment: Antimicrobial activity against Escherichia coli […] at MIC after 3 to 4 days by disc diffusion method. In kind it is functional.
For the compound `CCCCCNc1nc2c(-c3cccc(F)c3)nc3ccccc3c2o1`, the “diameter of the inhibition zone (DIZ)” value was determined as 24 mm.
Still for that read-out and setting: to `N#Cc1cccc(Nc2nc3c(-c4cccc(F)c4)nc4ccccc4c3o2)c1` belongs 16 mm; to `COc1ccccc1Nc1nc2c(-c3ccc(F)cc3)nc3ccccc3c2o1`, 27 mm.
On the same count and under the same terms, to `CCCCCNC(=O)Nc1c(-c2ccc(F)cc2)nc2ccccc2c1O` belongs 20 mm.
Still for that read-out and setting: the same measure for `Fc1cccc(-c2nc3ccccc3c3oc(NCCc4ccccc4)nc23)c1`: less than 10 mm; for `CCCCCNc1nc2c(-c3ccc(F)cc3)nc3ccccc3c2o1`: less than 10 mm.

In another experiment the test system is Mycobacterium tuberculosis. In words: Antitubercular activity against Mycobacterium tuberculosis H37Rv at MIC after 24 hrs by broth microdilution method. It is filed as functional. An outline of the steps:
(§2)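 M. tuberculosis H37Rv grown in Middlebrook 7H9 with 10% OADC, diluted to McFarland 1, 50 µl added to 150 µl fresh medium. Compounds from 2 mg/mL DMF stocks tested at 1, 10 and 100 µg/mL; DMF-only controls. 7 days at 37 °C, then 0.01% resazurin added with 24 h further incubation. MIC = lowest concentration preventing blue-to-pink change.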
Turning to `CCCCCNc1nc2c(-c3cccc(F)c3)nc3ccccc3c2o1`, the “inhibition (INH)” value was found to be 95%.
With `N#Cc1cccc(Nc2nc3c(-c4cccc(F)c4)nc4ccccc4c3o2)c1`, the “inhibition (INH)” value was 0%.
For `COc1ccccc1Nc1nc2c(-c3ccc(F)cc3)nc3ccccc3c2o1`, the “inhibition (INH)” value is 99%.
On the same count and under the same terms, to `CCCCCNC(=O)Nc1c(-c2ccc(F)cc2)nc2ccccc2c1O` belongs 0%.
For `Fc1cccc(-c2nc3ccccc3c3oc(NCCc4ccccc4)nc23)c1`, the “inhibition (INH)” value is reported as 0%.
On the same count and under the same terms, the same measure for `CCCCCNc1nc2c(-c3ccc(F)cc3)nc3ccccc3c2o1`: 0%.

A further experiment has as its system Pseudomonas aeruginosa. Kind of experiment: Antimicrobial activity against Pseudomonas aeruginosa ATTC 27853 after 16 to 18 hrs by serial dilution method. In kind it is functional. In a few lines: as §1
The compound `CCCCCNc1nc2c(-c3cccc(F)c3)nc3ccccc3c2o1` had a minimal inhibitory concentration (MIC) of 12.5 µg/mL (≈ 35.8 µM).
Same read-out and setting: to `N#Cc1cccc(Nc2nc3c(-c4cccc(F)c4)nc4ccccc4c3o2)c1` belongs 12.5 µg/mL (≈ 32.9 µM); to `COc1ccccc1Nc1nc2c(-c3ccc(F)cc3)nc3ccccc3c2o1`, 6.25 µg/mL (≈ 16.2 µM).
For `CCCCCNC(=O)Nc1c(-c2ccc(F)cc2)nc2ccccc2c1O`, inhibition of growth (MIC) required 50 µg/mL (≈ 136 µM).
`Fc1cccc(-c2nc3ccccc3c3oc(NCCc4ccccc4)nc23)c1` displayed a minimum inhibitory concentration (MIC) of 50 µg/mL (≈ 130 µM).
Same read-out and setting: the same measure for `CCCCCNc1nc2c(-c3ccc(F)cc3)nc3ccccc3c2o1`: 50 µg/mL (≈ 143 µM).

In a further experiment the test system is Mycobacterium tuberculosis. In words: Antitubercular activity against Mycobacterium tuberculosis H37Rv after 24 hrs by broth microdilution method. In kind it is functional. In a few lines: as §2
(Broth dilution looks for growth in wells or tubes with falling amounts of substance.)
`CCCCCNc1nc2c(-c3cccc(F)c3)nc3ccccc3c2o1`: the MIC was 10 µg/mL (≈ 28.6 µM).
Compound `N#Cc1cccc(Nc2nc3c(-c4cccc(F)c4)nc4ccccc4c3o2)c1` registered a minimum inhibitory concentration (MIC) of more than 100 µg/mL.
Turning to `COc1ccccc1Nc1nc2c(-c3ccc(F)cc3)nc3ccccc3c2o1`, it took 1 µg/mL (≈ 2.59 µM) to inhibit growth (MIC).
Consider `CCCCCNC(=O)Nc1c(-c2ccc(F)cc2)nc2ccccc2c1O`, for which the minimum inhibitory concentration (MIC) is more than 100 µg/mL.
Still for that read-out and setting: to `Fc1cccc(-c2nc3ccccc3c3oc(NCCc4ccccc4)nc23)c1` belongs more than 100 µg/mL.
On the same count and under the same terms, to `CCCCCNc1nc2c(-c3ccc(F)cc3)nc3ccccc3c2o1` belongs more than 100 µg/mL.

The next experiment has as its system Klebsiella pneumoniae. Kind of experiment: Antimicrobial activity against Klebsiella pneumoniae after 16 to 18 hrs by serial dilution method. In kind it is functional. An outline of the steps: as §1
As for `CCCCCNc1nc2c(-c3cccc(F)c3)nc3ccccc3c2o1`, it took 12.5 µg/mL (≈ 35.8 µM) to inhibit growth (MIC).
Still for that read-out and setting: to `N#Cc1cccc(Nc2nc3c(-c4cccc(F)c4)nc4ccccc4c3o2)c1` belongs 12.5 µg/mL (≈ 32.9 µM); to `COc1ccccc1Nc1nc2c(-c3ccc(F)cc3)nc3ccccc3c2o1`, 6.25 µg/mL (≈ 16.2 µM).
Same read-out and setting: to `CCCCCNC(=O)Nc1c(-c2ccc(F)cc2)nc2ccccc2c1O` belongs 50 µg/mL (≈ 136 µM); to `Fc1cccc(-c2nc3ccccc3c3oc(NCCc4ccccc4)nc23)c1`, 50 µg/mL (≈ 130 µM).
Regarding `CCCCCNc1nc2c(-c3ccc(F)cc3)nc3ccccc3c2o1`, the MIC was determined as 50 µg/mL (≈ 143 µM).
